The values below come from PubChem BioAssay.

Assay [1] is described as follows: inhibitors of TNFa-induced NFkB p65 translocation, primary screen, imaging, HUVEC, MLSMR starter and 10KST1 sets (AID 438;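 active means inhibition above 20% together with a positive visual image hit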;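 further: compound added about 3h40 before a 20 min TNFalpha stimulation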;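 on inhibition: signal is the nuclear over cytoplasmic p65 intensity ratio per well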). Particulars: HUVEC TNFa-induced p65 nuclear translocation; cell count: measured here: nuclei count (cytotoxicity indicator), at 2.08 µM; inhibition: at 2 µM, stronger effect = higher value, 0% TNFa-plus-vehicle, 100% no-TNFa wells.
A short description of assay [2]: inhibitors of mutant huntingtin aggregation, primary screen, imaging, exon1htt(103Q)mCFP cells, high-content imaging (AID 483;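 active means visual image review flags a hit and inhibition of aggregation exceeds 20%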;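 further: compound exposure lasted 3 days before fixation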;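 on nuclei count: percent of the per-plate median nuclei count of sample wells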). The settings on record: exon1htt(103Q)mCFP cell line, aggregate imaging, at 2 µM; inhibition of aggregation: stronger effect = higher value; nuclei count: measured here: cell count, toxicity.
The nature of assay [3]: inhibitors of E-selectin induction by TNFa, primary screen, imaging, HUVEC, immunofluorescence, MLSMR starter and 10KST1 sets (AID 487;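 active means visually confirmed hit in the image check and inhibition above 20%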;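 on inhibition: signal is fraction of cell area covered by stained E-selectin grains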;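 on nuclei count: 100% = median nuclei count of all wells on the same plate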). Particulars: HUVEC TNFalpha-induced E-selectin immunofluorescence imaging, at 2 µM; inhibition: stronger effect = higher value; nuclei count: measured here: cell number, toxicity.
Assay [4] deals with Voltage-gated potassium channel subunit beta-2 (Rattus norvegicus) (UniProt P62483). The assay is described as follows: KvBeta enzyme negative modulators, primary screen, biochemical, NADPH fluorescence (AID 622;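 active means fluorescence slope higher than the sample average by over 3 SD, cut at about -0.22 in these data, passing the limit was not always enough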;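 further: slope of raw intensity against log time taken from 70 to 1610 s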). The settings on record: recombinant KvBeta, 4-cyanobenzaldehyde reduction, at 10 µM, stronger effect = higher value.
Voltage-gated potassium channel subunit beta-2 (Rattus norvegicus), sequence (P62483 whole entry, looked up): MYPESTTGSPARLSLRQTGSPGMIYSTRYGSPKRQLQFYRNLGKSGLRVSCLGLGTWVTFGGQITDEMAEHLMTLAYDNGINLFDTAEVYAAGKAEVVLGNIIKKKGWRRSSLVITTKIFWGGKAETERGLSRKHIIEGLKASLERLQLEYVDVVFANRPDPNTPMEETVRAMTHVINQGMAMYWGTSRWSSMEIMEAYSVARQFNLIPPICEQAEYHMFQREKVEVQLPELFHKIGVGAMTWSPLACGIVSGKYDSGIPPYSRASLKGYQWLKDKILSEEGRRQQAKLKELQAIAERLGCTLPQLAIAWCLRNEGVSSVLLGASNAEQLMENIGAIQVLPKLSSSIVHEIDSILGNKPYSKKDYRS
Assay [5] has the same target. Description: KvBeta positive modulators, primary screen, biochemical, NADPH fluorescence (AID 623).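 Further: fluorescence intensity change per second fitted from 20 to 320 s.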 Particulars: Recombinant KvBeta, NADPH fluorescence decrease slope, 10 min; at 10 µM; stronger effect = lower value.
Assay [6] has as its target Muscarinic acetylcholine receptor M4 (Homo sapiens) (UniProt P08173). The assay is described as follows: compounds altering M4/GIRK thallium flux, either direction, primary screen, M4 allosteric agonist project, cell-based, HEK293 M4/GIRK, BTC-AM (AID 625;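 active means fluorescence slope after compound addition differing from the mean of all tested samples at 99.7% confidence, mostly higher but some lower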;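 further: thallium influx through GIRK channels coupled to M4 in HEK293 cells with BTC-AM dye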). The settings on record: at 10 µM, actives lie on both sides. The essentials:
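Material – HEK293 cells with M4 receptor and GIRK channels · Buffer or medium – pH 7.3 thallium assay buffer · Doses – one dose, 10 µM final · Timing – cells overnight at 37 °C, BTC-AM loading 1 h, reads 2 min total · Measured by – kinetic fluorescence with BTC-AM dye · Controls – carbachol and DMSO controls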

The nature of assay [7]: inhibitors of Sendai virus-induced IRF3 signaling, primary screen, TLR/RLR signaling modifier project, cell-based, Sendai virus stimulus, luciferase, 10K MLSCN set (AID 602276;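 active means inhibition at or above 50% at 10 µM; inactive means inhibition below 50%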;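 further: firefly luciferase from ISG56 promoter only with Renilla not read in this screen; 0% = Sendai virus plus DMSO and 100% = medium plus DMSO without virus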). The settings on record: HEK293 RL24 IRF3 luciferase reporter, at 10 µM, stronger effect = higher value. On the technique in general: A reporter such as luciferase makes a cellular process visible.
Assay [8] can be described thus: inhibitors of poly I:C-induced TLR3 signaling, primary screen, cell-based, poly I:C stimulus, luciferase, 10K MLSCN set (AID 602277;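 active means inhibition of the reporter signal at or above 50%; inactive means inhibition below 50%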). The settings on record: HEK293-TLR3 RL24 IRF3 luciferase reporter, at 10 µM, stronger effect = higher value.

Activity calls are given as the source filed them.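 How the source made its calls, unless noted: active means NADPH fluorescence slope more negative than the mean of all samples by about 3 SD, 99.7% confidence; inactive means the rest.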

One may read the inhibition as the relative decrease from the control value, in per cent.

Muscarinic acetylcholine receptor M4 (Homo sapiens), sequence (P08173 whole entry, looked up): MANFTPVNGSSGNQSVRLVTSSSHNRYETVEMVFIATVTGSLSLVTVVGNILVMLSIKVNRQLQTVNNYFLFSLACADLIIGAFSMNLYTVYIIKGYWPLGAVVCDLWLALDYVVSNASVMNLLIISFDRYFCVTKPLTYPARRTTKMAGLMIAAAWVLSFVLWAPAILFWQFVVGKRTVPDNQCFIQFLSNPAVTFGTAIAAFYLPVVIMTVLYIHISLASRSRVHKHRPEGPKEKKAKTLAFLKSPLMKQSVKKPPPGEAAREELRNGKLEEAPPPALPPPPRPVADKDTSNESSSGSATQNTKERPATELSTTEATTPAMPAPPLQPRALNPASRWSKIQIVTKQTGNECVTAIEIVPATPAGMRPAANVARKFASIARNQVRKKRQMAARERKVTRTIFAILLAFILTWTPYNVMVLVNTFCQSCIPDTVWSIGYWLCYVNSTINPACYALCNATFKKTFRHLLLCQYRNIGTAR

Turning to `COC(=O)CCCCCNc1ccc(C(=O)OC)cc1N`, the cell count in assay [1] amounted to 292. Moreover, the inhibition was 7.7% (inactive) in assay [1], -71.5% (inactive) in assay [3], 6.15% (inactive) in assay [7] and 18.3% (inactive) in assay [8]. Moreover, in assay [2], the inhibition of aggregation is 12.1% (inactive). Besides, the nuclei count in assay [2] worked out at 92.9%; in assay [3] it was 122%. In addition, the figures for the fluorescence slope in assay [4] and in assay [6] were -0.341 (inactive) and 0.00505 (inactive), respectively. In addition, the NADPH fluorescence slope in assay [5] was -6.2e-05 (inactive).
`Cc1ccc(S(=O)(=O)NC(C(=O)OCC(=O)NC2CCS(=O)(=O)C2)C(C)C)cc1` (centres undefined): the cell count in assay [1] came to 654. Also, the inhibition in assay [1] is -10.1% (inactive); in assay [3], -40.2% (inactive); in assay [7], -14% (inactive); in assay [8], 18.4% (inactive). Also, the inhibition of aggregation in assay [2] is 9.6% (inactive). For the same compound, the results for the nuclei count in assay [2] and in assay [3] were 93.4% and 109%, respectively. Besides, the fluorescence slope in assay [4] was -0.578 (inactive); in assay [6] it was 0.0094 (inactive). Further, the NADPH fluorescence slope in assay [5] is 9.1e-06 (inactive).
For the compound `CCOc1ccc(N2CC(C(=O)Nc3ccc(F)cc3F)CC2=O)cc1` (centres undefined), in assay [1], the cell count was found to be 847. Also, the inhibition in assay [1] was 10.1% (inactive); in assay [3], -3.5% (inactive); in assay [7], 6.56% (inactive); in assay [8], 26.2% (inactive). The inhibition of aggregation in assay [2] is 7.4% (inactive). In addition, the figures for the nuclei count in assay [2] and in assay [3] were 92.8% and 99.9%, respectively. Also, the fluorescence slope in assay [4] is -0.587 (inactive); in assay [6], 0.00677 (inactive). Moreover, the NADPH fluorescence slope in assay [5] is 2.2e-05 (inactive).
Consider `CCNC(=O)CC1C(=O)N(c2ccccc2)C(=O)N1Cc1ccc(OC)cc1` (centres undefined), for which the cell count in assay [1] is 442. In addition, the inhibition in assay [1] was 5.9% (inactive); in assay [3], -289% (inactive); in assay [7], 14.5% (inactive); in assay [8] it was 21.8% (inactive). Besides, the inhibition of aggregation in assay [2] is -1.6% (inactive). The nuclei count in assay [2] is 69.1%; in assay [3], 92.6%. Moreover, the fluorescence slope in assay [4] is -0.567 (inactive); in assay [6], 0.00553 (inactive). In addition, the NADPH fluorescence slope in assay [5] was 2e-05 (inactive).
Turning to `CCc1nnc(NC(=O)c2ccc(-c3cccc(C(F)(F)F)c3)o2)s1`, in assay [1], the cell count was 730. Also, the inhibition is -2.9% (inactive) in assay [1], -24.2% (inactive) in assay [3], -0.00167% (inactive) in assay [7] and -0.904% (inactive) in assay [8]. Further, the inhibition of aggregation in assay [2] is 43.6% (inactive). Also, the nuclei count in assay [2] worked out at 76.5%; in assay [3], 99.1%. Further, the results for the fluorescence slope in assay [4] and in assay [6] were -0.528 (inactive) and 0.00667 (inactive), respectively. The NADPH fluorescence slope in assay [5] is -4.6e-05 (inactive).
As for `CS(=O)(=O)N(CC(=O)N1CCCCCC1)c1ccccc1`, the cell count in assay [1] was determined as 324. The inhibition in assay [1] was -0.2% (inactive); in assay [3], -11.6% (inactive); in assay [7], 11.4% (inactive); in assay [8] it was 8.59% (inactive). Also, the inhibition of aggregation in assay [2] was 1.9% (inactive). Also, the nuclei count in assay [2] worked out at 82.8%; in assay [3], 106%. The figures for the fluorescence slope in assay [4] and in assay [6] were -0.452 (inactive) and 0.00505 (inactive), respectively. Further, the NADPH fluorescence slope in assay [5] is -3.4e-05 (inactive).
Consider `COc1cccc(CNC(=O)C2CCN(S(=O)(=O)c3ccc(F)cc3)CC2)c1`, for which, in assay [1], the cell count turned out to be 603. The inhibition is 9.6% (inactive) in assay [1], -47.8% (inactive) in assay [3], 19.5% (inactive) in assay [7] and 20.1% (inactive) in assay [8]. The inhibition of aggregation in assay [2] was 5.3% (inactive). Also, the nuclei count in assay [2] was found to be 103%; in assay [3], 123%. Further, the fluorescence slope is -0.553 (inactive) in assay [4] and 0.00553 (inactive) in assay [6]. Besides, the NADPH fluorescence slope in assay [5] was -5.5e-05 (inactive).
For `CCOC(=O)CCCn1nc(C)n2c(cc3sccc32)c1=O`, in assay [1], the cell count is 563. Also, the inhibition was -3.2% (inactive) in assay [1], -28.3% (inactive) in assay [3], -11.6% (inactive) in assay [7] and -28.8% (inactive) in assay [8]. Besides, the inhibition of aggregation in assay [2] is -1.6% (inactive). The nuclei count in assay [2] and in assay [3] was 119% in each case. Moreover, the fluorescence slope in assay [4] was -0.406 (inactive); in assay [6], 0.00716 (inactive). Also, the NADPH fluorescence slope in assay [5] is 8.7e-05 (inactive).
Consider `O=C(C1CC1)N(Cc1ccco1)c1nc(-c2ccccc2)cs1`, for which, in assay [1], the cell count was determined as 336. Also, the inhibition in assay [1] is 6.6% (inactive); in assay [3], -72.7% (inactive); in assay [7] it was -13.9% (inactive); in assay [8] it was -15.4% (inactive). Also, the inhibition of aggregation in assay [2] was 3.5% (inactive). The nuclei count turned out to be 104% in assay [2] and 109% in assay [3]. The fluorescence slope in assay [4] is -0.445 (inactive); in assay [6] it was 0.00828 (inactive). Besides, in assay [5], the NADPH fluorescence slope was -8.7e-05 (inactive).
For the compound `COC(=O)C1=C(C)NC(=O)C1(NC(=O)c1cccnc1)C(F)(F)F` (centres undefined), the cell count in assay [1] amounted to 609. The inhibition in assay [1] was -3.9% (inactive); in assay [3], -68.7% (inactive); in assay [7], -31.4% (inactive); in assay [8], 56.2% (active). Moreover, the inhibition of aggregation in assay [2] was -6.9% (inactive). The figures for the nuclei count in assay [2] and in assay [3] were 87.8% and 103%, respectively. Moreover, the fluorescence slope in assay [4] is -0.565 (inactive); in assay [6], 0.00444 (inactive). Besides, the NADPH fluorescence slope in assay [5] is -2.9e-05 (inactive).
With `O=C(CCCn1c(=O)c2sccc2n(Cc2ccc(F)cc2)c1=O)NCc1ccco1`, the cell count in assay [1] came to 417. For the same compound, the inhibition in assay [1] was -9.3% (inactive); in assay [3], -40.1% (inactive); in assay [7] it was 7.63% (inactive); in assay [8] it was 15.5% (inactive). Moreover, the inhibition of aggregation in assay [2] was 3% (inactive). Moreover, the nuclei count in assay [2] is 92.5%; in assay [3] it was 106%. Besides, the fluorescence slope in assay [4] is -0.583 (inactive); in assay [6] it was 0.00594 (inactive). Besides, the NADPH fluorescence slope in assay [5] is -2.1e-06 (inactive).
Take `Cc1onc(-c2c(Cl)cccc2Cl)c1C(=O)NCCCN1CCOCC1`: the cell count in assay [1] is 618. Further, the inhibition is 3.6% (inactive) in assay [1], -48.9% (inactive) in assay [3], 9.5% (inactive) in assay [7] and 10.6% (inactive) in assay [8]. Besides, in assay [2], the inhibition of aggregation is 13.7% (inactive). In addition, the nuclei count is 100% in assay [2] and 84% in assay [3]. In addition, the fluorescence slope is -0.47 (inactive) in assay [4] and 0.00479 (inactive) in assay [6]. Besides, the NADPH fluorescence slope in assay [5] was -2.9e-05 (inactive).
On to `COC(=O)c1ccc(NC(=O)CN2C(=O)CSC2=O)cc1`, for which the cell count in assay [1] was found to be 454. In addition, the inhibition in assay [1] was 3.1% (inactive); in assay [3] it was -41% (inactive); in assay [7], 7.22% (inactive); in assay [8], 10.7% (inactive). Moreover, in assay [2], the inhibition of aggregation is -17.9% (inactive). Besides, the nuclei count in assay [2] is 113%; in assay [3], 109%. Besides, the fluorescence slope in assay [4] was -0.404 (inactive); in assay [6], 0.00594 (inactive). Further, the NADPH fluorescence slope in assay [5] is -3e-05 (inactive).
For the compound `CCOC(=O)CSc1nnc(CNC(=O)c2cccs2)n1-c1cc(OC)ccc1OC`, the cell count in assay [1] came out at 521. Further, the inhibition in assay [1] is -3.3% (inactive); in assay [3] it was -7.4% (inactive); in assay [7] it was 0.513% (inactive); in assay [8], 17.5% (inactive). For the same compound, the inhibition of aggregation in assay [2] was -5.1% (inactive). The nuclei count is 103% in assay [2] and 95.1% in assay [3]. Moreover, the values for the fluorescence slope in assay [4] and in assay [6] were -0.545 (inactive) and 0.00509 (inactive), respectively. In addition, the NADPH fluorescence slope in assay [5] was -2.7e-05 (inactive).
